This is an account of results in ChEMBL document CHEMBL1121602, “Analogues of 8-[[6-(diethylamino) hexyl]amino]-6-methoxy-4-methylquinoline as candidate antileishmanial agents” (1980).

SMILES strings stand for the structures. The source made the active and inactive calls. The calls are words filed in the database; no cut-off is given here.

Assay [1] has as its system Cricetinae gen. sp. The experiment in a line: Antileishmanial activity against Leishmania donovani in hamsters at a concentration of 0.20 mg/kg. Format: functional. Particulars: dose 0.2 mg/kg. In a few lines: (§1)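 L. donovani infection in hamsters, following an earlier-cited protocol. Meglumine antimoniate was the reference drug. A G index, the activity of each test agent relative to the reference, was calculated from the dose-response data.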

Assay [2] deals with Cricetinae gen. sp. Put plainly: Antileishmanial activity against Leishmania donovani in hamsters at a concentration of 0.81 mg/kg. Format: functional. In a few lines:
as §1

The subject of assay [3] is Cricetinae gen. sp. Put plainly: Antileishmanial activity against Leishmania donovani in hamsters at a concentration of 13 mg/kg. Format: functional. In a few lines:
as §1

The test system of assay [4] is Cricetinae gen. sp. The experiment in a line: Antileishmanial activity against Leishmania donovani in hamsters at a concentration of 0.05 mg/kg. Format: functional. A digest of the protocol:
as §1

The nature of assay [5]: G index = SD90 for meglumine antimoniate / SD90 for the compound. Format: functional. A digest of the protocol: as §1
The test system of assay [6] is Cricetinae gen. sp. The experiment in a line: Antileishmanial activity against Leishmania donovani in hamsters at a concentration of 0.81 mg/kg; I = inactive. Format: functional, organism-based. Details: dose 0.81 mg/kg. A digest of the protocol: as §1
Assay [7] deals with Cricetinae gen. sp. The experiment in a line: Antileishmanial activity against Leishmania donovani in hamsters at a concentration of 13 mg/kg; I = inactive. Format: functional, organism-based. Details: dose 13 mg/kg. A digest of the protocol: as §1
In assay [8] the test system is Cricetinae gen. sp. Put plainly: Antileishmanial activity against Leishmania donovani in hamsters at a concentration of 208 mg/kg. Format: functional. A digest of the protocol: as §1
Assay [9] relates to Cricetinae gen. sp. The experiment in a line: Antileishmanial activity against Leishmania donovani in hamsters at a concentration of 13 mg/kg (toxic). Format: functional. In a few lines: as §1
The subject of assay [10] is Cricetinae gen. sp. The experiment in a line: Antileishmanial activity against Leishmania donovani in hamsters at a concentration of 52 mg/kg. Format: functional. In a few lines: as §1

On to `COc1cc(NCCCCCCN(C(C)C)C(C)C)c2nccc(C)c2c1.Cl.Cl`, for which the Supression in the assay with Cricetinae gen. sp. [1] is 97.4%; in the assay with Cricetinae gen. sp. [2], 100%; in the assay on Cricetinae gen. sp. [3] it was 97.5%; with Cricetinae gen. sp. [4], 20.2%. In assay [5], this compound returned a G Index of 310.

As for `CCN(CC)CCCCCCCNc1cc(OC)cc2c(C)ccnc12.Cl.Cl`, the Supression in the assay on Cricetinae gen. sp. [1] was 73.1%; with Cricetinae gen. sp. [2], 99.8%; with Cricetinae gen. sp. [3], 100%. For the same compound, the G Index in assay [5] is 96.8.

Turning to `CCN(CC)CCCCCCNc1cc(OC)c(OC)c2c(C)ccnc12.Cl.Cl`, the Supression with Cricetinae gen. sp. [1] was 100%; in the assay with Cricetinae gen. sp. [2], 100%; with Cricetinae gen. sp. [3], 99.9%; in the assay on Cricetinae gen. sp. [4] it was 68%. The same compound displayed a G Index in assay [5] of 401.

On to `CCN(CC)CCCCCCNc1cc(OC)cc2c(C)ccnc12` [SITAMAQUINE], for which the figures for the Supression in the assay with Cricetinae gen. sp. [1], in the assay on Cricetinae gen. sp. [2] and in the assay on Cricetinae gen. sp. [4] were 99.6%, 100% and 83.7%, respectively. The compound further had a G Index in [5] of 474.

For `COc1cc(NCCCCCCNCCO)c2nccc(C)c2c1.Cl`, the Supression in the assay on Cricetinae gen. sp. [3] was 99.9%. In assay [5], this compound registered a G Index of 300.

As for `CCN(CC)CCCCCCNc1cc(OC)cc2c(C)cc(O)nc12`, the Supression entry with Cricetinae gen. sp. [6] and in the assay with Cricetinae gen. sp. [7] was “inactive” in each case. This compound had a Supression with Cricetinae gen. sp. [8] of 62.8%.

As to `CCCN(CCC)CCCCCCNc1cc(OC)cc2c(C)ccnc12.Cl`, the Supression with Cricetinae gen. sp. [1] was determined as 99.9%; in the assay with Cricetinae gen. sp. [2], 99.9%; in the assay with Cricetinae gen. sp. [4], 31%. This compound also displayed a G Index in assay [5] of 333.

Regarding `COc1cc(NCCCCCC(C)NC(C)C)c2nccc(C)c2c1.Cl` (stereo unspecified), the Supression was determined as 97.3% in the assay with Cricetinae gen. sp. [1], 100% with Cricetinae gen. sp. [2] and 95.4% with Cricetinae gen. sp. [9]. Moreover, in assay [5], the G Index is 300.

`CCN(CC)CCCCCNc1cc(OC)cc2c(C)ccnc12`: the Supression was found to be 91.5% in the assay on Cricetinae gen. sp. [1], 100% with Cricetinae gen. sp. [2], 100% in the assay on Cricetinae gen. sp. [3] and 100% in the assay with Cricetinae gen. sp. [10]. The compound further displayed a G Index in assay [5] of 178.

Regarding `CCN(CCO)CCCCCCNc1cc(OC)cc2c(C)ccnc12.Cl`, the Supression turned out to be 79.2% in the assay on Cricetinae gen. sp. [3] and 95.4% in the assay on Cricetinae gen. sp. [10]. The compound also displayed a G Index in [5] of 3.4.

For `COc1cc(NCCCCCCNC2CCC2)c2nccc(C)c2c1.Cl`, the Supression with Cricetinae gen. sp. [2] is given as 99.2%; in the assay on Cricetinae gen. sp. [3] it was 100%; in the assay with Cricetinae gen. sp. [10], 100%. Besides, the G Index in assay [5] worked out at 188.

For the compound `CCN(C(C)C)C(C)CCCCCNc1cc(OC)cc2c(C)ccnc12.Cl.Cl` (stereo unspecified), the Supression came out at 97.3% in the assay on Cricetinae gen. sp. [1], 100% in the assay on Cricetinae gen. sp. [2] and 95.4% with Cricetinae gen. sp. [9].
